Measured values published in ChEMBL document CHEMBL5236601, “Development and Utility of a PAK1-Selective Degrader” (J Med Chem, 2022).
Active and inactive are the calls of the source. The calls are words filed in the database; no cut-off is given here.

What was measured:
Assay type in all cases: functional, cell-based
HEY A8 = test: (§1) Antiproliferative activity against human HeyA8 cells assessed as cell viability measured after 72 hrs incubation by MTT assay
Outline: (§2)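 Seeded at 2 x 10^3 cells/well overnight, then exposed to a range of concentrations for 72 hours (the figure legend states 96 hr). Cell viability read by MTT, with medium alone as blank. Triplicate wells, at least three independent experiments. IC50/EC50 from curve fitting, reported as means ± SD (n=3).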

OMM-1 = test: (§3) Antiproliferative activity against human OMM-1 cells assessed as cell viability measured after 72 hrs incubation by MTT assay; outline: as §2
MCF7 [1] = test: Antiproliferative activity against human MCF7 cells assessed as cell viability measured after 72 hrs incubation by MTT assay; outline: as §2
OVCAR-3 = test: Antiproliferative activity against human OVCAR-3 cells assessed as cell viability measured after 72 hrs incubation by MTT assay; outline: as §2
[2] = as §1; conditions: HEY A8, 72 h; outline: as §2
[3] = as §3; conditions: OMM-1, 72 h; outline: as §2
MCF7 [4] = test: Antiproliferative activity against human MCF7 cells assessed as effect on doxycycline-induced PAK1-specific shRNA mediated reduction in PAK1 expression by measuring reduction in cell index after 114 hrs

EC50 (MCF7 [1]; MCF7, 72 h) [µM] | EC50 (OVCAR-3; OVCAR-3, 72 h) [µM] | Compound | Activity (HEY A8) | Activity (OMM-1) | Activity (MCF7 [1]) | Activity (OVCAR-3) | EC50 [2] [µM] | EC50 [3] [µM] | Activity (MCF7 [4])
– | – | Nc1cccc2c1CN(C1CCC(=O)NC1=O)C2=O (centres undefined) | inactive | inactive | inactive | inactive | – | – | –
11.8 | 8.9 | CC(C)NC(=O)N1CC[C@@H](NC2=Nc3cc(F)ccc3N(CC(F)F)c3ccc(Cl)cc32)C1 | – | – | – | – | 33.6 | 12 | Active
